# Published values of several laboratories.
# Cell line: HepG2
# Observed: cell growth or viability
SMILES,assay,conditions,CC50 [µM]
O[C@@H](CN[C@H](COCC1CC1)Cc1ccccc1)c1cc(Cl)cc2c1-c1ccc(Cl)cc1C2,,48 h,13.8
Cn1nc2c(=O)n(C3CC3)ncc2c1[C@](O)(c1cnc(C(F)(F)F)c(Cl)c1)C(F)(F)F,ATP luminescence,,38
CCCCCCCNC[C@@H](O)c1cc(Cl)cc2c1-c1ccc(Cl)cc1C2,,48 h,5
CC[C@@](N)(c1cnc(C(F)(F)F)c(Cl)c1)c1c2ncn(C3CC3)c(=O)c2nn1C,ATP luminescence,,> 50
Cn1cc2c3c1C(=O)C(NCCc1ccc(O)cc1)=CC3=[N+](C)CC2,MTT,72 h,0.5
COCC(=O)N1CCC[C@H](C(=O)NCc2nc(-c3cccnc3)cs2)C1,ATP luminescence,96 h,> 50
O=C1c2ccccc2-n2c1nc1ccccc1c2=O,ATP luminescence,,6 to 9
O=C1C=C2NCCc3c[nH]c(c32)C1=O,MTT,72 h,50
COCC(=O)N1CCC[C@H](C(=O)NCc2nc(-c3ccc(OC)cc3)cs2)C1,ATP luminescence,96 h,> 50
O[C@@H](CNCCCC(F)(F)F)c1cc(Cl)cc2c1-c1ccc(Cl)cc1C2,,48 h,13.8
CCOCC(=O)N1CCC[C@H](C(=O)NCc2nc(-c3ccc(C)nc3)cs2)C1,ATP luminescence,96 h,> 50
O=C1C(NCCc2c[nH]c3ccccc23)=CC2=NCCc3c[nH]c1c32,MTT,72 h,4
CCCCCCNC[C@@H](O)c1cc(Cl)cc2c1-c1ccc(Cl)cc1C2,,48 h,6.3
O=C1c2[nH]cc3c2C(=NCC3)c2c(-c3ccc(O)cc3)c[nH]c21,MTT,72 h,0.3
COCC(=O)N1CCCC(C(=O)NCc2nc(-c3ccccc3)cs2)C1 (racemic),ATP luminescence,96 h,> 50
